ChEMBL document CHEMBL5724801, “EUbOPEN Chemogenomics Library - Multiplex” (2024)
Values joined by “and” are separate entries in the source; they are usually repeats but may differ in a detail not shown here. Equal values may be shown once.

Tested on: HEK-293T
Assay: Multiplex assay against HEK293T
Type: toxicity, cell-based
Settings: human
Summary of the method: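 With compound added, live cells were imaged on a CQ1 microscope at 37°C and 5% CO2; staining with Hoechst33342, BioTracker Green Microtubule Cytoskeleton Dye, MitoTracker Red and Annexin V Alexa Fluor 680 had been done at seeding. The CellPathfinder machine-learning gating scheme split cells into Hoechst high-intensity objects or normal cells, normal cells into healthy, pyknosed or fragmented nuclei, and pyknosed cells into mitotic or apoptotic. The tubulin, mitochondrial-mass and membrane-permeability phenotypes are per cents of healthy-nucleus cells.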

[1] = 12 h, 1 µM, compound concentration 1 uM
[2] = 12 h, 10 µM, compound concentration 10 uM
[3] = 24 h, 1 µM, compound concentration 1 uM
[4] = 24 h, 10 µM, compound concentration 10 uM
[5] = 48 h, 1 µM, compound concentration 1 uM
[6] = 48 h, 10 µM, compound concentration 10 uM

Q: Which results are given for `Cn1ncnc1COc1nn2c(-c3cc(F)ccc3F)nnc2cc1C(C)(C)C`?
A: Population Apoptotic (%) [1]: 8.93% and 7.56%; Population Fragmented Nuclei (%) [1]: 2.83% and 4.35%; Population Hoechst High Intensity Objects (%) [1]: 0%; Population Mitochondria Different-Phenotype (%) [1]: 29.79% and 46.15%; Population Mitotic Cells (%) [1]: 91.07% and 92.44%; Population Normal (%) [1]: 100%; Population Pyknosed Nuclei (%) [1]: 52.83% and 86.23%; Total Cell Count [1]: 318 and 138; Population Apoptotic (%) [2]: 12.9% and 20.39%; Population Fragmented Nuclei (%) [2]: 0.72% and 5.3%; Population Healthy Nuclei (%) [2]: 43.73% and 16.67%; Population Hoechst High Intensity Objects (%) [2]: 0%; Population Mitotic Cells (%) [2]: 87.1% and 79.61%; Population Normal (%) [2]: 100%; Population Pyknosed Nuclei (%) [2]: 55.56% and 78.03%; Population Tubulin-Different-Phenotype (%) [2]: 22.95% and 27.27%; Total Cell Count [2]: 279 and 132; Population Apoptotic (%) [3]: 10.85% and 17.5%; Population Fragmented Nuclei (%) [3]: 2.35% and 3.27%; Population Hoechst High Intensity Objects (%) [3]: 0%; Population Mitochondria Different-Phenotype (%) [3]: 20.12% and 10.71%; Population Mitotic Cells (%) [3]: 89.15% and 82.5%; Population Normal (%) [3]: 100%; Population Pyknosed Nuclei (%) [3]: 27.56% and 78.43%; Population Tubulin-Different-Phenotype (%) [3]: 23.17% and 10.71%; Population Apoptotic (%) [4]: 25.69% and 29.36%; Population Fragmented Nuclei (%) [4]: 1.85% and 4.23%; Population Hoechst High Intensity Objects (%) [4]: 0.52% and 0%; Population Mitochondria Different-Phenotype (%) [4]: 34.22% and 18.52%; Population Mitotic Cells (%) [4]: 74.31% and 70.64%; Population Normal (%) [4]: 99.48% and 100%; Population Pyknosed Nuclei (%) [4]: 28.76% and 76.76%; Population Tubulin-Different-Phenotype (%) [4]: 50.19% and 33.33%; Total Cell Count [4]: 381 and 142; Population Apoptotic (%) [5]: 9.38% and 21.84%; Population Fragmented Nuclei (%) [5]: 2.19% and 2.84%; Population Healthy Nuclei (%) [5]: 86.12% and 47.73%; Population Hoechst High Intensity Objects (%) [5]: 0% and 0.56%; Population Mitochondria Different-Phenotype (%) [5]: 20.57% and 32.14%; Population Mitotic Cells (%) [5]: 90.62% and 78.16%; Population Normal (%) [5]: 100% and 99.44%; Population Apoptotic (%) [6]: 22.83% and 17.39%; Population Fragmented Nuclei (%) [6]: 1.92%; Population Healthy Nuclei (%) [6]: 77.76% and 53.85%; Population Hoechst High Intensity Objects (%) [6]: 0.32% and 0%; Population Mitochondria Different-Phenotype (%) [6]: 45.27% and 57.14%; Population Mitotic Cells (%) [6]: 77.17% and 82.61%; Population Normal (%) [6]: 99.68% and 100%; Population Pyknosed Nuclei (%) [6]: 20.32% and 44.23%

Q: How did the “Population Apoptotic (%)” value [1] turn out when `COC[C@@H](CC(C)C)NC1=N/C(=C\c2ccc3ncsc3c2)C(=O)N1C` was run?
A: 13.64% and 37.5%

Q: And the “Population Fragmented Nuclei (%)” value [1]?
A: 6.45% and 8%

Q: And the “Population Healthy Nuclei (%)” value [1]?
A: 58.06% and 23.43%

Q: What about the “Population Hoechst High Intensity Objects (%)” value [1] of the same molecule?
A: 0.8% and 0%

Q: What about the “Population Membrane Permeable-Phenotype (%)” value [1] of the same molecule?
A: 0.69% and 2.44%

Q: What about the “Population Mitotic Cells (%)” value [1] of the same molecule?
A: 86.36% and 62.5%

Q: What about the “Population Normal (%)” value [1] of the same molecule?
A: 99.2% and 100%

Q: What about the “Population Pyknosed Nuclei (%)” value [1] of the same molecule?
A: 35.48% and 68.57%

Q: And the “Population Tubulin-Different-Phenotype (%)” value [1]?
A: 6.94% and 14.63%

Q: What about the “Total Cell Count” value [1] of the same molecule?
A: 250 and 175

Q: What about the “Population Apoptotic (%)” value [2] of the same molecule?
A: 25.51% and 35.09%

Q: And the “Population Fragmented Nuclei (%)” value [2]?
A: 88.19% and 92.28%

Q: What about the “Population Healthy Nuclei (%)” value [2] of the same molecule?
A: 3.54% and 1.77%

Q: And the “Population Hoechst High Intensity Objects (%)” value [2]?
A: 4.51% and 10.38%

Q: And the “Population Membrane Permeable-Phenotype (%)” value [2]?
A: 0% and 5.88%

Q: What about the “Population Mitochondria Different-Phenotype (%)” value [2] of the same molecule?
A: 0%

Q: What about the “Population Mitotic Cells (%)” value [2] of the same molecule?
A: 74.49% and 64.91%

Q: And the “Population Normal (%)” value [2]?
A: 95.49% and 89.62%

Q: And the “Population Pyknosed Nuclei (%)” value [2]?
A: 8.27% and 5.95%

Q: And the “Population Tubulin-Different-Phenotype (%)” value [2]?
A: 16.67% and 5.88%

Q: And the “Total Cell Count” value [2]?
A: 1241 and 1069

Q: What about the “Population Apoptotic (%)” value [3] of the same molecule?
A: 46.3% and 34.07%

Q: And the “Population Fragmented Nuclei (%)” value [3]?
A: 6.23% and 6.63%

Q: What about the “Population Healthy Nuclei (%)” value [3] of the same molecule?
A: 76.07% and 38.55%

Q: What about the “Population Hoechst High Intensity Objects (%)” value [3] of the same molecule?
A: 2.87% and 1.19%

Q: And the “Population Membrane Permeable-Phenotype (%)” value [3]?
A: 0.43% and 1.56%

Q: And the “Population Mitochondria Different-Phenotype (%)” value [3]?
A: 19.83% and 7.81%

Q: And the “Population Mitotic Cells (%)” value [3]?
A: 53.7% and 65.93%

Q: And the “Population Normal (%)” value [3]?
A: 97.13% and 98.81%

Q: What about the “Population Tubulin-Different-Phenotype (%)” value [3] of the same molecule?
A: 19.4% and 12.5%

Q: And the “Total Cell Count” value [3]?
A: 314 and 168

Q: What about the “Population Apoptotic (%)” value [4] of the same molecule?
A: 41.88% and 34.04%

Q: What about the “Population Fragmented Nuclei (%)” value [4] of the same molecule?
A: 84.82% and 94.42%

Q: And the “Population Healthy Nuclei (%)” value [4]?
A: 4.67% and 1.42%

Q: What about the “Population Hoechst High Intensity Objects (%)” value [4] of the same molecule?
A: 5.28% and 8.58%

Q: And the “Population Membrane Permeable-Phenotype (%)” value [4]?
A: 9.62% and 0%

Q: And the “Population Mitochondria Different-Phenotype (%)” value [4]?
A: 5.77% and 0%

Q: What about the “Population Mitotic Cells (%)” value [4] of the same molecule?
A: 58.12% and 65.96%

Q: And the “Population Normal (%)” value [4]?
A: 94.72% and 91.42%

Q: And the “Population Pyknosed Nuclei (%)” value [4]?
A: 10.51% and 4.16%

Q: And the “Population Tubulin-Different-Phenotype (%)” value [4]?
A: 15.38% and 0%

Q: And the “Total Cell Count” value [4]?
A: 1175 and 1236

Q: And the “Population Apoptotic (%)” value [5]?
A: 43.33% and 39.58%

Q: What about the “Population Fragmented Nuclei (%)” value [5] of the same molecule?
A: 10.02% and 10.37%

Q: What about the “Population Healthy Nuclei (%)” value [5] of the same molecule?
A: 83.97% and 54.07%

Q: And the “Population Hoechst High Intensity Objects (%)” value [5]?
A: 2.16% and 8.16%

Q: What about the “Population Membrane Permeable-Phenotype (%)” value [5] of the same molecule?
A: 3.34% and 1.37%

Q: And the “Population Mitochondria Different-Phenotype (%)” value [5]?
A: 36.28% and 26.03%

Q: And the “Population Mitotic Cells (%)” value [5]?
A: 56.67% and 60.42%

Q: What about the “Population Normal (%)” value [5] of the same molecule?
A: 97.84% and 91.84%

Q: What about the “Population Fragmented Nuclei (%)” value [6] of the same molecule?
A: 90.84% and 92.95%

Q: What about the “Population Healthy Nuclei (%)” value [6] of the same molecule?
A: 2.22% and 3.18%

Q: And the “Population Hoechst High Intensity Objects (%)” value [6]?
A: 6.5% and 11.42%

Q: What about the “Population Membrane Permeable-Phenotype (%)” value [6] of the same molecule?
A: 6.67% and 0%

Q: What about the “Population Mitochondria Different-Phenotype (%)” value [6] of the same molecule?
A: 23.33% and 0%

Q: And the “Population Normal (%)” value [6]?
A: 93.5% and 88.58%

Q: What about the “Population Pyknosed Nuclei (%)” value [6] of the same molecule?
A: 6.95% and 3.87%

Q: What about the “Population Tubulin-Different-Phenotype (%)” value [6] of the same molecule?
A: 10% and 2.38%

Q: What about the “Total Cell Count” value [6] of the same molecule?
A: 1447 and 1489
